Data on 4 compounds can be found in ChEMBL document CHEMBL1148372 (J Med Chem, 2004).

Assay [1] concerns the target T1, D(4) dopamine receptor (Homo sapiens, UniProt P21917).
T1 sequence (P21917 whole entry): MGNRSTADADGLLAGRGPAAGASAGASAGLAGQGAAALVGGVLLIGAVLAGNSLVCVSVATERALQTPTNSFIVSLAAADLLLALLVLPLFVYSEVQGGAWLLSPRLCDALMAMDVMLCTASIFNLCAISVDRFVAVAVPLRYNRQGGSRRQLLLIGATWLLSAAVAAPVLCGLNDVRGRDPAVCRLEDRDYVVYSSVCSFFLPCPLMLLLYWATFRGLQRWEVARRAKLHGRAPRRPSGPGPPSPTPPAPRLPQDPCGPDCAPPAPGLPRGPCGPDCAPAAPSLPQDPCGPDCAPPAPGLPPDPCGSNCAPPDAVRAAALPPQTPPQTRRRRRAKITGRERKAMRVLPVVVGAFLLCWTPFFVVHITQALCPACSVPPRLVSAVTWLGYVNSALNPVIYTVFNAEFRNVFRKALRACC
Description: In vitro EC50 tested on HEK293 cells co-transfected with human Dopamine receptor D4.4 using FLIPR assay. In kind it is cell-based. In outline:
(§1)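 HEK293 cells coexpressing human D4.4 receptor and Gαqo5, plated at 20 000 cells/well and grown 2 days. Loaded 1 h at 23 °C with 4 µM Fluo-4 plus 0.04% Pluronic F-127 in DPBS, washed four times. Compound added, fluorescence read over 3 min.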

A short description of assay [2]: Binding affinity tested against D4.2 receptor in Chinese hamster ovary cell line (CHO cells) using [3H]spiperone as a radioligand. In kind it is cell-based, Cricetulus griseus.
The target in assay [3] is T2, D(4) dopamine receptor (Homo sapiens) (UniProt P21917).
T2 sequence (whole entry): T1 sequence (P21917 whole entry)
As to the kind of experiment: In vitro efficacy tested on human Dopamine receptor D4.4 were co-expressed with GRqo5 in HEK293 cells using FLIPR assay (Efficacy relative to 10 uM dopamine). It is filed as cell-based. In a few lines: as §1

The subject of assay [4] is Rattus norvegicus. As to the kind of experiment: In vivo maximal effective dose tested in rats for erection 60 min after subcutaneous administration. In kind it is functional. In a few lines:
(§2)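 Conscious male Wistar rats, adapted 60 min to a dim red-lit room, tested between 9:00 a.m. and 3:00 p.m. Dosed subcutaneously, then caged singly and observed directly for 60 min. Percent incidence is the share of animals with one or more erections; 8–30 animals per group. Maximally effective dose is the dose giving peak incidence, with significance versus control.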

Assay [5] deals with Rattus norvegicus. Description: In vivo maximal penile erection in rats 60 min after subcutaneous administration. In kind it is functional. In a few lines: as §2
Assay [6] concerns the target T3, D(2) dopamine receptor (Rattus norvegicus, UniProt P61169). Description: In vitro effective concentration tested on HEK293 cells co-transfected with rat Dopamine receptor D2 using FLIPR assay; Not an agonist up to 10 uM. In kind it is functional, cell-based.
Assay [7] deals with T4, D(2) dopamine receptor (Homo sapiens, UniProt P14416). As to the kind of experiment: In vitro binding affinity tested on human Dopamine receptor D2 (long) using [3H]spiperon as a radioligand.
T4 sequence (P14416 whole entry): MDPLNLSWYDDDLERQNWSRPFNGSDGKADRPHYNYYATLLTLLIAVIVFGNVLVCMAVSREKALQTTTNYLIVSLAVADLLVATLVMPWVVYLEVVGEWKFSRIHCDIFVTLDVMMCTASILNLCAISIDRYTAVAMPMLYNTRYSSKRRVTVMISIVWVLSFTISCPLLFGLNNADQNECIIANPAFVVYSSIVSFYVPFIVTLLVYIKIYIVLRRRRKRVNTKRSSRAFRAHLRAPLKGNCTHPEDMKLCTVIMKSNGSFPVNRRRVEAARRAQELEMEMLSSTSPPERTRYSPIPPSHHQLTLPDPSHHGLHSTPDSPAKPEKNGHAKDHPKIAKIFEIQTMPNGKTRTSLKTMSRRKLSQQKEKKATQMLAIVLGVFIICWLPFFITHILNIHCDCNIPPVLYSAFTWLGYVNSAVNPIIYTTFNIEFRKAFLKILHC
Assay [8] has as its target T5, 5-hydroxytryptamine receptor 1A (Homo sapiens, UniProt P08908).
T5 sequence (P08908 whole entry): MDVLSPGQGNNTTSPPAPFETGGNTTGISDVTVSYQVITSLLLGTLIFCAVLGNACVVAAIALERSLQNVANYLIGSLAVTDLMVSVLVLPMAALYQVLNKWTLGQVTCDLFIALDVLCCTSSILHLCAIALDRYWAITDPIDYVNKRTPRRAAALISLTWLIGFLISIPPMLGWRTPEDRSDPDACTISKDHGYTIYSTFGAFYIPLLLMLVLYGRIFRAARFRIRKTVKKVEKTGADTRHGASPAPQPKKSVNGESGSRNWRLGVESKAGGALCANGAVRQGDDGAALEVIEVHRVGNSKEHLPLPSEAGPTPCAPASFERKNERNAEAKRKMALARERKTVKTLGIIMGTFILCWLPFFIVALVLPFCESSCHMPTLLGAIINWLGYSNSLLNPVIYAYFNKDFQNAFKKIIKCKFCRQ
As to the kind of experiment: In vitro binding affinity tested on human 5-hydroxytryptamine 1A receptor.

Assay [9] concerns the target T4, D(2) dopamine receptor. As to the kind of experiment: In vitro binding affinity tested on human Dopamine receptor D2 using [3H]spiperon as a radioligand.
For assay [10], the target named is T6, D(4) dopamine receptor (Rattus norvegicus, UniProt P30729).
T6 sequence (P30729 whole entry): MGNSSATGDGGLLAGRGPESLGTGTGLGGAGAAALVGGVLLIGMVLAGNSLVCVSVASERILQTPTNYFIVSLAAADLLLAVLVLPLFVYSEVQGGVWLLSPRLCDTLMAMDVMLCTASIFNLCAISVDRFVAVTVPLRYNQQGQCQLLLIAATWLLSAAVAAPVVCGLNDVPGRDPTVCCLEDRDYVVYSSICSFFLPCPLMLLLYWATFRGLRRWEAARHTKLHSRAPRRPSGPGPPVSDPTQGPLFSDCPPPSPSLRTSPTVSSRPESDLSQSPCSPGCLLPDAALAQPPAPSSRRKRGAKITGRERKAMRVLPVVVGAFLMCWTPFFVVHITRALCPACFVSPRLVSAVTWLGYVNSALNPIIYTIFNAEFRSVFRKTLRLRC
As to the kind of experiment: In vitro effective concentration tested on HEK293 cells co-transfected with rat Dopamine receptor D4 using FLIPR assay. In kind it is cell-based.

In assay [11] the target is T4, D(2) dopamine receptor. As to the kind of experiment: In vitro effective concentration tested on HEK293 cells co-transfected with human Dopamine receptor D2 using FLIPR assay; Not an agonist up to 10 uM. It is filed as functional, cell-based.
For assay [12], the target named is T4, D(2) dopamine receptor. As to the kind of experiment: In vitro binding affinity tested on human Dopamine receptor D2 (short) using [3H]spiperone as a radioligand.
In assay [13] the target is Kappa-type opioid receptor (Homo sapiens, UniProt P41145). As to the kind of experiment: Binding affinity towards human Opioid receptor kappa 1.
Chain of Kappa-type opioid receptor (P41145 whole entry): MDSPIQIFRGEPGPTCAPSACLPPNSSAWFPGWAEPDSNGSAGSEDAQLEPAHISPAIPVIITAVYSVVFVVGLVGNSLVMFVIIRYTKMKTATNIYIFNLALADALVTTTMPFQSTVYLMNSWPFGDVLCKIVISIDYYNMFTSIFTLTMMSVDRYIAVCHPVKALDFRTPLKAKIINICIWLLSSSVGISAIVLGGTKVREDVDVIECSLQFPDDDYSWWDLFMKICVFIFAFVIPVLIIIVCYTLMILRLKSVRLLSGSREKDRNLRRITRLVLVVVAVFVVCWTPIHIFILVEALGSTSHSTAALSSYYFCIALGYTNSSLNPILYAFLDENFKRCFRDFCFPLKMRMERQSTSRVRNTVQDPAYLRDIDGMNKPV
Assay [14] addresses T4, D(2) dopamine receptor. As to the kind of experiment: Binding affinity towards human Dopamine receptor D2.
In assay [15] the target is T3, D(2) dopamine receptor. Description: In vitro effective concentration tested on HEK293 cells co-transfected with rat Dopamine receptor D2 using FLIPR assay. It is filed as cell-based.
Assay [16] has as its target D(3) dopamine receptor (Homo sapiens, UniProt P35462). As to the kind of experiment: Binding affinity towards human Dopamine receptor D3.
The target of assay [17] is T5, 5-hydroxytryptamine receptor 1A. Description: Binding affinity towards human 5-hydroxytryptamine 1A receptor.
For assay [18], the target named is T1, D(4) dopamine receptor. Description: Binding affinity towards human D4.4 receptor. In outline:
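Membranes from HEK-293 cells transfected with human D4.4 receptor, stored at -80 °C. Filtration through glass microfiber filters, three cold Tris washes, scintillation counting; Ki derived.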

The target of assay [19] is T7, Adrenergic receptor alpha-2 (Homo sapiens, UniProt P08913+P18825+P18089).
T7 sequence (P08913 whole entry): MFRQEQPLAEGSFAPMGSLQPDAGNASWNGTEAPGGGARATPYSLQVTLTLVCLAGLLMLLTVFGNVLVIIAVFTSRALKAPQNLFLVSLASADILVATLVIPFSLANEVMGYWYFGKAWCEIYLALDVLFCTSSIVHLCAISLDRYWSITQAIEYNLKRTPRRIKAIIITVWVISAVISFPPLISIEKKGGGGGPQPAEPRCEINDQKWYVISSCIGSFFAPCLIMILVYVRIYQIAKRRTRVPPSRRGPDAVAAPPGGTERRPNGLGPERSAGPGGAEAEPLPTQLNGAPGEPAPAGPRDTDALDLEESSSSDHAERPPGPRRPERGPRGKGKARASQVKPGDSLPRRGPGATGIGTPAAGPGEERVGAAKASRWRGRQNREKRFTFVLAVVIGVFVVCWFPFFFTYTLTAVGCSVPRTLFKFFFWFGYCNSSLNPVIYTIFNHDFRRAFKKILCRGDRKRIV
T7 sequence (P18825 whole entry): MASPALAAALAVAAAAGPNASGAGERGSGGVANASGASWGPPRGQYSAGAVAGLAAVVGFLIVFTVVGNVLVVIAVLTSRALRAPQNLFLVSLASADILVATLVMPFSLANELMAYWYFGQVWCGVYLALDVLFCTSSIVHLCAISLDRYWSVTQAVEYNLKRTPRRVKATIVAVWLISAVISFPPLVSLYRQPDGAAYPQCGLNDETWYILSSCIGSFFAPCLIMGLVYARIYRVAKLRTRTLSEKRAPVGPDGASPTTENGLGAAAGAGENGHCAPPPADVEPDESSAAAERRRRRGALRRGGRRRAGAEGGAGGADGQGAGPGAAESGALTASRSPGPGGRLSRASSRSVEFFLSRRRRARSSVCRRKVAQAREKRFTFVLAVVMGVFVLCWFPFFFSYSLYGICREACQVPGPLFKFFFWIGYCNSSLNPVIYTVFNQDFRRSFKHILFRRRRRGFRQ
T7 sequence (P18089 whole entry): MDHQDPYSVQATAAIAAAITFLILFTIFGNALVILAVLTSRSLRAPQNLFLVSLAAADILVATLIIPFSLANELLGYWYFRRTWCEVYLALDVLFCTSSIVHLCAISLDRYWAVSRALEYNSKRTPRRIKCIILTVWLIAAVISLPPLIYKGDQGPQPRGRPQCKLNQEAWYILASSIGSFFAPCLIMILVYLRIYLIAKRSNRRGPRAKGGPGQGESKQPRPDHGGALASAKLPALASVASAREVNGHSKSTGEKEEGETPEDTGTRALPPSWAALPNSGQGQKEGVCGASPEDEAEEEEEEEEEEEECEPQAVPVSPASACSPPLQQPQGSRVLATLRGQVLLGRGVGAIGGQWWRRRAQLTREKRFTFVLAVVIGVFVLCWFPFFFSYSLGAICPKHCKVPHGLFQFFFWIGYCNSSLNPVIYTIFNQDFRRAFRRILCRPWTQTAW
As to the kind of experiment: Binding affinity towards human alpha-2 adrenergic receptor. In kind it is protein assay.

Assay [20] addresses D(2) dopamine receptor (Rattus norvegicus) (UniProt P61169). Description: In vitro efficacy tested on rat Dopamine receptor D2 were co-expressed with GRqo5 in HEK293 cells using FLIPR assay (Efficacy relative to 10 uM dopamine). It is filed as cell-based.
Assay [21] has as its target T1, D(4) dopamine receptor. As to the kind of experiment: In vitro effective concentration tested on HEK293 cells co-transfected with human Dopamine receptor D4 using FLIPR assay; Not an agonist up to 10 uM. In kind it is functional, cell-based. In a few lines:
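Human D4.4 receptor co-expressed with Gαqo5 in HEK293 cells, plated at 20 000 cells/well and grown 2 days. Loaded with 4 µM Fluo-4 and 0.04% Pluronic F-127 in DPBS with glucose and pyruvate for 1 h at 23 °C, then washed. Compound added and fluorescence read over 3 min on FLIPR. […] EC50 is the concentration giving half-maximal response.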

Assay [22] addresses D(2) dopamine receptor (Rattus norvegicus) (UniProt P61169). Description: In vitro efficacy tested on rat Dopamine receptor D2 were coexpressed with GRqo5 in HEK293 cells using FLIPR assay (Efficacy relative to 10 uM dopamine). In kind it is functional, cell-based. In outline: (§3)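 HEK cells co-transfected with the target receptor plus Gαqo5. […] Compounds were tested up to 10 µM. Untransfected cells served as a control.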

Assay [23] concerns the target T6, D(4) dopamine receptor. Description: In vitro effective concentration tested on HEK293 cells co-transfected with rat Dopamine receptor D4 using FLIPR assay; Not an agonist up to 10 uM. In kind it is functional, cell-based. In a few lines: as §3
Assay [24] deals with D(2) dopamine receptor (Rattus norvegicus) (UniProt P61169). As to the kind of experiment: In vitro efficacy tested on ferret Dopamine receptor D2 were co-expressed with GRqo5 in HEK293 cells using FLIPR assay (Efficacy relative to 10 uM dopamine). In kind it is functional, cell-based. In outline: as §3
Chain of D(2) dopamine receptor (Rattus norvegicus) (P61169 whole entry): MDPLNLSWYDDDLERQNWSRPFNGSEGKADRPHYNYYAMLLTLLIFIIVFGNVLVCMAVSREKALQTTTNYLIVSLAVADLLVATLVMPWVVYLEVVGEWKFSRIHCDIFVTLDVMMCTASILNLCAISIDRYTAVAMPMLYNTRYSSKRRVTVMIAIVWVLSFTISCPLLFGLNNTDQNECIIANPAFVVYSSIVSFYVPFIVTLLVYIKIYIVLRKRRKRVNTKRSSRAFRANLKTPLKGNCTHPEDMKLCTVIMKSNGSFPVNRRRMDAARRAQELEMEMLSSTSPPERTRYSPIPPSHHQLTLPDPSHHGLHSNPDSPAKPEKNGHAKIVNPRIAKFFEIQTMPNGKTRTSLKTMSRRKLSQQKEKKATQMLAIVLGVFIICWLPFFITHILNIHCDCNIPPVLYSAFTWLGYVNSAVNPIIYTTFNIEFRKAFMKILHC
For assay [25], the target named is T4, D(2) dopamine receptor. As to the kind of experiment: In vitro efficacy tested on human Dopamine receptor D2 were co-expressed with GRqo5 in HEK293 cells using FLIPR assay (Efficacy relative to 10 uM dopamine). It is filed as functional, cell-based.

Several values for one entry are separate records, joined by “and”; a condition that tells them apart may be missing. Identical values can stand only once. Where only a bound is given, the exact number is not on record here.

T3 sequence (P61169 whole entry): as above
Chain of D(3) dopamine receptor (P35462 whole entry): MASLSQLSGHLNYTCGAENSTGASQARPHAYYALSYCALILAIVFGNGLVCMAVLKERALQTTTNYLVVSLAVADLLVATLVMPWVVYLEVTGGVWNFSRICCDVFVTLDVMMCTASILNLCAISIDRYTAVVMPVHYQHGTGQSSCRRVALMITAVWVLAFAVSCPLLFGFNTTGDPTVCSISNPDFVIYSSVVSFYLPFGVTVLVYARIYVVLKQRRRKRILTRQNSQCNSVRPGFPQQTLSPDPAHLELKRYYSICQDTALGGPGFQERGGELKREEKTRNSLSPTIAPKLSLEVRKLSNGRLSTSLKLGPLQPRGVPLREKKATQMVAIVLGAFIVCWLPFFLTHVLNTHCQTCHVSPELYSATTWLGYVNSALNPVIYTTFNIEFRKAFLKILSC

As usually defined, the EC50 is the concentration giving half of the maximal effect. A word on the Ki: it is the dissociation constant of the complex between target and ligand, obtained from inhibition or displacement. Low readings indicate higher affinity, high ones lower affinity. `c1ccc(N2CCN(Cc3nc4ccccc4[nH]3)CC2)cc1` registered an EC50 in assay [1] of 0.0306 µM. The compound further yielded an inhibition constant Ki in assay [2] of 0.033 µM. Further, the Efficacy in assay [3] was 33%. The Effective dose in assay [4] worked out at 0.03 µM/kg. The compound also had an Activity in assay [5] of 75%.

As for `c1ccc(N2CCN(Cc3nc4ccccc4[nH]3)CC2)nc1` [ABT-724], the 50% effective concentration (EC50) result was “Not Active” in assay [6], 0.0143 µM in [10] and “Not Active” in [11]. Further, the inhibition constant (Ki) in [7] was 15 µM; in assay [8], > 10 µM and 2780 µM; in [9], 0.16 µM; in [12], 51 µM. In assay [3], this compound yielded an Efficacy of 61%. In assay [4], this compound displayed an Effective dose of 0.03 µM/kg. This compound also showed an Activity in assay [5] of 77%.

For `Fc1ccc2[nH]c(CN3CCN(c4ccccn4)CC3)cc2c1`, the Ki in assay [13] is 0.3 µM; in [14] it was 0.12 µM; in assay [16] it was 0.56 µM; in assay [17], 0.2 µM; in assay [18], 0.0036 µM; in assay [19], 0.4 µM. Besides, the EC50 is 0.055 µM in [15], 0.036 µM in assay [10] and “Not Active” in [11]. This compound also showed an Effective dose in [4] of 1 µM/kg. For the same compound, in [20], the Efficacy was found to be 89%. In addition, the Activity in assay [5] is 83%.

For the compound `CN[C@@H]1Cc2cccc3[nH]c(=O)n(c23)C1` [SUMANIROLE], the EC50 result in assay [21] and in assay [23] was “Not Active” in each case. Besides, the Efficacy in [22] was 103%; in [24], 90%; in assay [25], 93%.
